Assay outcomes (PubChem BioAssay)
Only some compounds are listed: those with a hit (about 2% of all), similar ones and a draw of the others.
HGIII-sPLA2 inh: Blocks human group III sPLA2 activity. 370,000 tested, 0.56% active. AID 743126. Q9NZ20. inhibition, % at 12.2 µM. QFRET BODIPY PC-A2 liposome hydrolysis, fluorescence;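 active = inhibition above mean plus 3 SD of compounds lying within the high and low control bounds, cut at about 19% in these data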;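 note: 0% = median of test compound wells and 100% = no enzyme DMSO wells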
NSD2 inh: blocks human histone methyltransferase NSD2; AID 743445; 310,000 tested, 0.54% active; NSD2 peptide methylation, AlphaScreen, 120 min; inhibition, % at 12.5 µM; in the data active = inhibition above about 50%
SR-BI DiI-HDL act: enhances SR-BI lipid uptake from DiI-HDL; CHO ldlA[mSR-BI] cells, DiI-HDL uptake fluorescence, 3 h; 100 = double the neutral-control signal; activation, % at 12.5 µM; 320,000 tested, 0.096% active; AID 504775;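 active = mean replicate activation of at least 60% and every replicate at or above 60%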;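 note: 0% = median plate neutral-control signal and 100% = twice that signal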
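Assay system: LDL receptor-deficient CHO ldlA cells overexpressing murine SR-BI / Medium: BSA-supplemented, HEPES-buffered Ham's F12, pH 7.4 / Probe or stimulus: DiI-labelled HDL at 10 µg/mL final / Timing: compound with DiI-HDL co-incubation, 3 h at 37 °C / Technique: bottom-read cell fluorescence after medium removal, ex 550/em 595 nm / Measure: HDL uptake via cellular fluorescence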
SR-BI HDL uptake: blocks mouse SR-BI lipid uptake from DiI-HDL | Q61009 | ldlA[mSR-BI] CHO cells, DiI-HDL uptake fluorescence, 3 h | inhibition, % at 12.5 µM | 320,000 tested, 0.96% active;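 active = mean replicate inhibition of at least 70% and a set share of replicates each scoring 70 or more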;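 note: 0% = median of neutral control wells and 100% = median of positive control wells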
Target sequence (Q61009 whole entry, looked up): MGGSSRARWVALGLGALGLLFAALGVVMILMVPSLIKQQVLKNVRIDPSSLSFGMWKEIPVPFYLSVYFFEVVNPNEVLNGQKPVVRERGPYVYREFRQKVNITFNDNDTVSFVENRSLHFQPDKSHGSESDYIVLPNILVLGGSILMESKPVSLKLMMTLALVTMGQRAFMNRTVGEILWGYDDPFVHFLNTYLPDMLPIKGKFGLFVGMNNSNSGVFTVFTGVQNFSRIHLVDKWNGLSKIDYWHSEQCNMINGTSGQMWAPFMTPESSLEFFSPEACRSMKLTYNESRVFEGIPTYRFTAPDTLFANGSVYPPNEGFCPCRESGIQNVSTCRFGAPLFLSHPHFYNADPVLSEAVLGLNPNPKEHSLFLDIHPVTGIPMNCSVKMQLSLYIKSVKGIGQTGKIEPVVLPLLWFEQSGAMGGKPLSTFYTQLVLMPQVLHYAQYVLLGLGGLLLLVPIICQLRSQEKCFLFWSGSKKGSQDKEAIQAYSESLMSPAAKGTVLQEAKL
ARNT TACC3 PPI: ARNT/TACC3 interaction disruption | 390,000 tested, 0.66% active | AID 623870 | Q9Y6A5 | AlphaScreen His-ARNT PAS-B/GST-TACC3 binding, luminescence; TACC3 fragment carries E629A point mutation | inhibition, % at 9.99 µM;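 active = mean inhibition of replicates at least 50% and at least half of replicates each reaching 50%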;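 note: 0% = complete ARNT plus TACC3 wells and 100% = ARNT alone without TACC3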
Xi reactivation: activators of X-chromosome reactivation in mouse fibroblasts; 360,000 tested, 0.055% active; XiGFP mouse fibroblasts, % GFP-positive cells imaging, 3 d; cells co-treated with 5-aza-dC sensitizer; scaled so ellipticine positive control = 100%; activation, % at 7.58 µM;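 active = mean normalized replicate activation at least 10% and every replicate at or above 10%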;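 note: 0% = median of on-plate neutral control wells and 100% = ellipticine 6 µM median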
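Material: SV40-immortalized XiGFP fibroblast cells, line 68-5-11 | Buffer or medium: DMEM containing 5-aza-dC | Dosing: One concentration, pinned | Times: 3 d treatment, 15 min room-temperature fixation | Controls: Ellipticine 6 µM positive control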
An asterisk follows results filed as active; x = not tested or not shown.

SMILES | HGIII-sPLA2 inh | NSD2 inh | SR-BI DiI-HDL act | SR-BI HDL uptake | ARNT TACC3 PPI | Xi reactivation
COc1cc(NC(=O)c2ccco2)c(OC)cc1NC(=O)Nc1ccccc1Cl | 0 | 5 | -94 | 94* | 0 | x
Cc1ccccc1OCC(=O)NCCC1=CCCCC1 | 8 | -1 | -1 | 1 | -4 | 0
CCCCN(C(=O)CCC(=O)Nc1cc(C)on1)C(C(=O)NC(C)(C)C)c1ccccc1Cl (centres undefined) | 0 | -6 | x | x | 7 | 0
O=C(c1cccs1)N1CCN(S(=O)(=O)c2ccccc2)CC1 | 4 | -1 | 8 | -8 | -11 | x
C[C@@H]1CN([C@@H](C)CO)C(=O)c2cccc(NC(=O)c3cnccn3)c2O[C@H]1CN(C)S(C)(=O)=O | x | x | x | x | -6 | 0
Clc1ccc(SCCOCCN2CCCCCC2)cc1 | -8 | 9 | 3 | -3 | 3 | 0
O=C(COC(=O)CNC(=O)c1ccc(Cl)cc1Cl)NCc1ccco1 | 5 | -6 | 89* | -89 | -1 | 0
COc1ccc(NC(=O)c2cn(-c3ccccc3)nc2-c2cc3ccccc3o2)cc1 | 0 | -1 | -81 | 81* | -2 | x
CCCC(=O)N(CCc1c[nH]c2ccccc12)[C@@H]1CC(C(=O)NCCO)=C[C@H](Oc2c(I)cc(CO)cc2OC)[C@H]1O | x | x | x | x | 5 | x
COc1ccc(-c2cc3ncc(-c4ccccc4)c(N)n3n2)cc1 | 1 | -2 | -5 | 5 | 0 | -1
CCNC(=O)Nc1ccc2c(c1)C(=O)N(C)[C@H]1CC[C@H](CC(=O)NCC3CC3)O[C@@H]1CO2 | x | x | x | x | 0 | 0
COc1ccc2c(c1)CCc1cc(C(=O)N3CCN(c4ccc(N5CCOCC5)nn4)CC3)sc1-2 | x | x | -77 | 77* | 0 | x
Cc1ccc(C(=O)Cn2cncn2)cc1 | -12 | -3 | 2 | -2 | 1 | 16*
CC(C)c1[nH]nc2c1C(c1ccc(F)cc1)NC2=O (centres undefined) | 1 | x | x | x | x | 1
COc1ccccc1/C=N\NC(=O)c1c(C)nc2ccc(Cl)cn12 | 2 | -3 | -45 | 45 | 5 | 0
COC(=O)c1c(CC[C@@H](CO)NC(=O)N[C@H](Cc2ccccc2)Cn2cc(-c3ccccn3)nn2)oc(C(C)=O)c1C(=O)OC | x | x | x | x | 22* | x
Cc1nc2cc(C(=O)NCCN3CCOCC3)ccc2n1-c1ccc(F)cc1F | 6 | x | 8 | -8 | -9 | x
O=C(COC(=O)c1ccc([N+](=O)[O-])o1)NC1CCCC1 | -1 | 5 | 18 | -18 | 48* | 0
Cc1cc(=O)[nH]c(N/N=C/C2=C(N3CCOCC3)C(=C\c3ccc(Cl)cc3)/CC2)n1 | -8 | 3 | -60 | 60 | 24* | 0
c1cc(-c2ccncc2)ccn1 | 11 | -3 | 19 | -10 | 18 | 0
CCC(=O)NC(c1cccs1)c1cc(Cl)c2cccnc2c1O (centres undefined) | 14 | -2 | 11 | -11 | 4 | 0
CCOC(=O)c1csc(NC(=O)CN2CCCCC2)n1 | 8 | x | -4 | 4 | -2 | 0
COc1ccc(-c2nnc(NC(=O)c3ccc(S(=O)(=O)N(C)CC4CCCO4)cc3)o2)c(OC)c1 (centres undefined) | 5 | -2 | -2 | 2 | 45* | 0
Cc1ccccc1-n1c(-c2ccoc2C)n[nH]c1=S | 4 | 1 | -3 | 3 | 0 | 0
COc1cc(NC(=O)c2cc(C(C)C)on2)c(OC)cc1Cl | 1 | 0 | -82 | 82* | -5 | x
SMILES | HGIII-sPLA2 inh | NSD2 inh | SR-BI DiI-HDL act | SR-BI HDL uptake | ARNT TACC3 PPI | Xi reactivation
COc1ccc(NC(=O)C2C(c3ccc4c(c3)OCO4)=Nc3ccccc3N2C(=O)c2cccc(C(F)(F)F)c2)cc1 (centres undefined) | -2 | x | x | x | x | 0
COc1ccc(-c2csc(NC(=O)c3ccccc3NS(=O)(=O)c3ccc(C)cc3)n2)cc1 | -118 | 5 | -93 | 93* | -22 | 0
CSC1=NCCN1C(=O)c1c(-c2ccccc2Cl)noc1C | 2 | x | x | x | x | 0
Oc1ccc(/C=N/Nc2nc(-c3ccc(Cl)cc3)cc(C(F)(F)F)n2)cc1 | -15 | x | -80 | 80* | 15 | 0
CO[C@@H]1CN(C)C(=O)c2cc(NS(C)(=O)=O)ccc2OC[C@@H](C)N(C(=O)c2ccc3c(c2)OCO3)C[C@@H]1C | x | x | x | x | 2 | 0
O=C(COc1ccc([N+](=O)[O-])cc1Cl)N(C1CCCCC1)C1CCS(=O)(=O)C1 (centres undefined) | 6 | 4 | -6 | 6 | -3 | 0
CCOCCCNC(=S)N(CCCN(C)C)Cc1cc2cc3c(cc2[nH]c1=O)OCCO3 | 6 | 4 | 18 | -18 | 27* | 0
CC(C)c1ccc2c(c1)C1(NN=C(c3ccccc3)S1)C(=O)N2 (centres undefined) | 5 | 21 | -106 | 106* | 50* | x
COc1cc(/C=N/NC(N)=S)ccc1OCC(=O)Nc1ccc(C)c(C)c1 | -3 | 6 | -73 | 73* | -2 | x
COc1cc(/C=N/n2nnnc2Nc2ccccc2)cc(OC)c1OC | x | 3 | -89 | 89* | 5 | x
COc1ccccc1OCC(=O)Nc1ccc(NC(=O)COc2ccccc2OC)cc1 | 10 | -1 | -92 | 92* | 24 | 0
Cc1nc2ccccc2c(=O)n1/N=C/c1ccccc1 | -1 | -2 | -1 | 1 | -3 | x
Cc1c(NC(=S)N/N=C/c2ccc(O)cc2)c(=O)n(-c2ccccc2)n1C | 3 | 0 | 16 | -16 | 2 | x
CC(C)(C)[C@@H]1CCC(=O)N(CC[C@H](Sc2ccc(Br)cc2)c2ccccc2)CC1 | -7 | x | -82 | 82* | 10 | 0
CCO[C@H]1OC(C(=O)NC2CC2)=C[C@@H](C2CCCCC2)[C@@H]1CCCO | -3 | x | -16 | 16 | 10 | 0
O=c1[nH]c(Nc2ccccc2)cc2ccccc12 | 1 | 82* | 8 | -8 | 28 | x
Cc1cc(=O)n(-c2ccc(C(=O)O)cc2)[nH]1 | 3 | 29 | 24 | -24 | 50* | 0
COc1ccccc1N(C)c1cc2c(c3c1ccn3C)C1CCC2C1 (centres undefined) | 12 | x | x | x | x | 12*
O=[N+]([O-])c1cccc(NC(=S)Nc2nc(-c3ccccc3Cl)cs2)c1 | 5 | 0 | -84 | 84* | 4 | 0
COc1ccccc1/C=C1\SC(=S)N(CCC(=O)NNC(=O)c2ccccc2O)C1=O | x | 1 | x | 124* | 7 | x
COc1ccc(-n2c(Cc3cccn3C)nnc2SCC(=O)NCc2ccco2)cc1 | 1 | x | -5 | 5 | 4 | 0
